In general, MIC refers to the smallest concentration in the dilution series that meets the test's criterion for growth inhibition.

Experiment [1] concerns Mycolicibacterium smegmatis. As to the kind of experiment: Antimicrobial activity against Mycobacterium smegmatis MC2 155 ATCC 700084 at 62.5 mg/L after 72 hrs by MTT assay in presence of EtBr. Type of experiment: functional. In general terms: Tetrazolium assays rely on reduction of a dye to a coloured formazan, in cell work by metabolically active cells.
Experiment [2] concerns Mycolicibacterium smegmatis MC2 155. As to the kind of experiment: Inhibition of multidrug resistance efflux pump in Mycobacterium smegmatis MC2 155 ATCC 700084 assessed as reduction in EtBr MIC at 62.5 mg/L by MTT assay relative to control.
The test system of experiment [3] is Mycolicibacterium smegmatis. As to the kind of experiment: Antimicrobial activity against Mycobacterium smegmatis MC2 155 ATCC 700084 after 72 hrs by MTT assay. Type of experiment: functional. Conditions: MC2 155 ATCC 700084, 72 h.
Experiment [4] deals with Mycolicibacterium smegmatis. As to the kind of experiment: Antimicrobial activity against Mycobacterium smegmatis MC2 155 ATCC 700084 at 80 mg/L after 72 hrs by MTT assay in presence of EtBr. Type of experiment: functional.
Experiment [5] concerns Mycolicibacterium smegmatis. As to the kind of experiment: Antimicrobial activity against Mycobacterium smegmatis MC2 155 ATCC 700084 at 40 mg/L after 72 hrs by MTT assay in presence of EtBr. The experiment is classed as functional.
The subject of experiment [6] is Mycolicibacterium smegmatis MC2 155. As to the kind of experiment: Inhibition of multidrug resistance efflux pump in Mycobacterium smegmatis MC2 155 ATCC 700084 assessed as EtBr accumulation at 128 mg/L measured every 3 mins interval for 45 mins by fluorometric method. The gist of the method:
(§1)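 Cells are grown in 7H9/OADC at 37 °C to OD600 0.8, then pelleted and exposed to EtBr with test compound. Verapamil, reserpine, CCCP and DMSO serve as controls. EtBr fluorescence (excitation 530 nm, emission 600 nm) is read every 3 min for 45 min in a microplate spectrofluorimeter. Test concentrations are fractions (1/2, 1/4, 1/8) of each compound's MIC.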

Experiment [7] has as its system Mycolicibacterium smegmatis. As to the kind of experiment: Antimicrobial activity against Mycobacterium smegmatis MC2 155 ATCC 700084 at 125 mg/L after 72 hrs by MTT assay in presence of EtBr. Type of experiment: functional.
Experiment [8] relates to Mycolicibacterium smegmatis MC2 155. As to the kind of experiment: Inhibition of multidrug resistance efflux pump in Mycobacterium smegmatis MC2 155 ATCC 700084 assessed as EtBr accumulation at half concentration of MIC measured every 3 mins interval for 45 mins by fluorometric method. The essentials: as §1
The test system is the same in experiment [9]. As to the kind of experiment: Inhibition of multidrug resistance efflux pump in Mycobacterium smegmatis MC2 155 ATCC 700084 assessed as reduction in EtBr MIC at 125 mg/L by MTT assay relative to control.
Experiment [10] shares this test system. As to the kind of experiment: Inhibition of multidrug resistance efflux pump in Mycobacterium smegmatis MC2 155 ATCC 700084 assessed as reduction in EtBr MIC at 250 mg/L by MTT assay relative to control.
Experiment [11] shares this test system. As to the kind of experiment: Inhibition of multidrug resistance efflux pump in Mycobacterium smegmatis MC2 155 ATCC 700084 assessed as EtBr accumulation at 31.5 mg/L measured every 3 mins interval for 45 mins by spectrofluorometric method. The gist of the method:
as §1

For experiment [12] the test system is unchanged. As to the kind of experiment: Inhibition of multidrug resistance efflux pump in Mycobacterium smegmatis MC2 155 ATCC 700084 assessed as EtBr accumulation at 31.5 mg/L measured every 3 mins interval for 45 mins by fluorometric method. The essentials: as §1
Experiment [13] deals with Mycolicibacterium smegmatis. As to the kind of experiment: Antimicrobial activity against Mycobacterium smegmatis MC2 155 ATCC 700084 at 16 mg/L after 72 hrs by MTT assay in presence of EtBr. Type of experiment: functional.
The test system of experiment [14] is Mycolicibacterium smegmatis MC2 155. As to the kind of experiment: Inhibition of multidrug resistance efflux pump in Mycobacterium smegmatis MC2 155 ATCC 700084 assessed as reduction in EtBr MIC at 16 mg/L by MTT assay relative to control.
Experiment [15] shares this test system. As to the kind of experiment: Inhibition of multidrug resistance efflux pump in Mycobacterium smegmatis MC2 155 ATCC 700084 assessed as EtBr accumulation at 12.5 mg/L measured every 3 mins interval for 45 mins by fluorometric method. The essentials: as §1
The test system is the same in experiment [16]. As to the kind of experiment: Inhibition of multidrug resistance efflux pump in Mycobacterium smegmatis MC2 155 ATCC 700084 assessed as reduction in EtBr MIC at 31.2 mg/L by MTT assay relative to control.
The subject of experiment [17] is Mycolicibacterium smegmatis. As to the kind of experiment: Antimicrobial activity against Mycobacterium smegmatis MC2 155 ATCC 700084 at 31.2 mg/L after 72 hrs by MTT assay in presence of EtBr. Type of experiment: functional.

Values after ≈ are worked out from the molar mass of the structure shown. Active and inactive are the calls of the source.

Take `O=C1/C(=C/c2ccccc2Cl)COc2cc(O)ccc21`: the “fractional inhibitory concentration index (FICI)” value in [1] came out at 1. In addition, the fold change (FC) in [2] turned out to be 2. In experiment [3], this molecule returned an MIC of 125 µg/mL (≈ 436 µM).

In the case of `COc1ccc(CCN(C)CCCC(C#N)(c2ccc(OC)c(OC)c2)C(C)C)cc1OC` (stereo not drawn), the “fractional inhibitory concentration index (FICI)” value in experiment [4] was found to be 0.552; in experiment [5] it was 0.63. In experiment [3], this molecule came in with an MIC of 300 µg/mL (≈ 660 µM).

In the case of `COC(=O)[C@H]1[C@H]2C[C@@H]3c4[nH]c5cc(OC)ccc5c4CCN3C[C@H]2C[C@@H](OC(=O)c2cc(OC)c(OC)c(OC)c2)[C@@H]1OC` [RESERPINE], the result in [6] was Active. This molecule yielded a minimum inhibitory concentration (MIC) in experiment [3] of 256 µg/mL (≈ 421 µM). Moreover, the “fractional inhibitory concentration index (FICI)” value in [5] is recorded as 0.4.

Turning to `O=C1/C(=C/c2ccccc2)COc2cc(O)ccc21`, the “fractional inhibitory concentration index (FICI)” value in [7] and in experiment [1] was 0.37 in each case. The outcome in experiment [8] was Active. Besides, the fold change (FC) came out at 8 in experiment [9] and 4 in [2]. In [3], this molecule registered an MIC of 500 µg/mL (≈ 1980 µM).

Turning to `O=C1/C(=C/c2ccc(O)cc2)COc2cc(O)ccc21`, the “fractional inhibitory concentration index (FICI)” value in experiment [7] was determined as 0.56; in experiment [1] it was 0.37. For the same molecule, the outcome in experiment [8] was Active. For the same molecule, the figures for the fold change (FC) in [9] and in experiment [2] were 16 and 8, respectively. In experiment [3], this molecule showed a minimal inhibitory concentration (MIC) of 250 µg/mL (≈ 932 µM).

For the molecule `COc1ccc(/C=C2\COc3cc(O)cc(O)c3C2=O)cc1`, the fold change (FC) in experiment [2] came out at 2; in experiment [10] it was 4.

Turning to `C=CCOc1cccc(/C=C2\COc3cc(O)ccc3C2=O)c1`, the “fractional inhibitory concentration index (FICI)” value in experiment [7] is listed as 0.62; in [1], 0.5. The outcome in experiment [8], in experiment [11] and in experiment [12] was Active. Besides, the fold change (FC) in experiment [9] is 8; in experiment [2], 4. In experiment [3], this molecule came in with a minimum inhibitory concentration (MIC) of 250 µg/mL (≈ 811 µM).

Regarding `O=C1/C(=C/c2cccc(F)c2)COc2cc(O)ccc21`, the “fractional inhibitory concentration index (FICI)” value in [7] turned out to be 0.75. For the same molecule, in [8], the result was Active. In addition, the fold change (FC) in [9] was found to be 4. This molecule yielded an MIC in experiment [3] of 250 µg/mL (≈ 925 µM).

Regarding `COc1ccc(/C=C2\COc3c(ccc(O)c3OC)C2=O)cc1` [E-8-METHOXYBONDUCELLIN], the “fractional inhibitory concentration index (FICI)” value in [1] turned out to be 1. For the same molecule, in experiment [2], the fold change (FC) came to 2. The same molecule came in with an MIC in [3] of 125 µg/mL (≈ 400 µM).

Regarding `N#CC(C#N)=NNc1cccc(Cl)c1` [CARBONYL CYANIDE M-CHLOROPHENYLHYDRAZONE], the “fractional inhibitory concentration index (FICI)” value in experiment [13] is recorded as 1.14. For the same molecule, in [14], the fold change (FC) was found to be 2. Moreover, the minimal inhibitory concentration (MIC) in experiment [3] came to 25 µg/mL (≈ 122 µM). Further, the result in experiment [15] was Active.

On to `C=CCOc1ccc(/C=C2\COc3cc(O)ccc3C2=O)cc1`, for which, in experiment [7], the “fractional inhibitory concentration index (FICI)” value is 0.75. Also, in experiment [9], the fold change (FC) came out at 2. The same molecule came in with an MIC in experiment [3] of 250 µg/mL (≈ 811 µM).

Consider `O=C1/C(=C/c2ccccc2Br)COc2cc(O)ccc21`, for which the “fractional inhibitory concentration index (FICI)” value in experiment [1] is reported as 1. Besides, the fold change (FC) in experiment [2] is 2. In experiment [3], this molecule registered an MIC of 125 µg/mL (≈ 377 µM).

Turning to `COc1ccc(/C=C2\COc3c(ccc(O)c3O)C2=O)cc1` [INTRICATINOL], the “fractional inhibitory concentration index (FICI)” value in [1] amounted to 1. Further, in [2], the fold change (FC) is 2. This molecule also registered a minimum inhibitory concentration (MIC) in experiment [3] of 125 µg/mL (≈ 419 µM).

For the molecule `O=C1/C(=C/c2ccc(Br)cc2)COc2cc(O)ccc21`, the “fractional inhibitory concentration index (FICI)” value in experiment [7] stood at 0.75. The fold change (FC) in experiment [9] is 2. Also, it took 500 µg/mL (≈ 1510 µM) to inhibit growth in experiment [3] (MIC).

Consider `COc1ccc(/C=C2\COc3cc(O)ccc3C2=O)cc1` [BONDUCELLIN], for which the outcome in [8] was Active. Further, the “fractional inhibitory concentration index (FICI)” value in experiment [1] was 0.62; in experiment [17], 0.5. Besides, the results for the fold change (FC) in [2] and in [16] were 8 and 4, respectively. The molecule further showed an MIC in [3] of 125 µg/mL (≈ 443 µM).

Consider `O=C1/C(=C/c2cccc(Cl)c2)COc2cc(O)ccc21`, for which the “fractional inhibitory concentration index (FICI)” value in experiment [7] is on record as 1. Also, in experiment [9], the fold change (FC) turned out to be 2. Besides, the MIC in experiment [3] was found to be 250 µg/mL (≈ 872 µM).

In the case of `O=C1/C(=C/c2ccc(Cl)cc2)COc2cc(O)ccc21`, in experiment [7], the “fractional inhibitory concentration index (FICI)” value was 0.75. For the same molecule, the outcome in experiment [8] was Active. Besides, the fold change (FC) in experiment [9] was 4. This molecule yielded an MIC in [3] of 250 µg/mL (≈ 872 µM).

As for `O=C1/C(=C/c2ccc(F)cc2)COc2cc(O)ccc21`, the “fractional inhibitory concentration index (FICI)” value in experiment [7] is reported as 0.75. In experiment [8], the outcome was Active. Besides, the fold change (FC) in experiment [9] is 4. Further, 250 µg/mL (≈ 925 µM) was the least that counted as inhibitory in experiment [3] (MIC).

For the molecule `O=C1/C(=C/c2ccc(C(F)(F)F)cc2)COc2cc(O)ccc21`, in experiment [7], the “fractional inhibitory concentration index (FICI)” value worked out at 0.75. For the same molecule, the fold change (FC) in experiment [9] worked out at 4. Moreover, in [3], the MIC is 250 µg/mL (≈ 781 µM).

`CC[n+]1c(-c2ccccc2)c2cc(N)ccc2c2ccc(N)cc21.[Br-]` [HOMIDIUM BROMIDE]: the MIC in experiment [3] amounted to 16 µg/mL.

`O=C1/C(=C/c2cccc(O)c2)COc2cc(O)ccc21`: in [7], the “fractional inhibitory concentration index (FICI)” value was 0.5. The outcome in experiment [8] was Active. Moreover, the fold change (FC) in experiment [9] is 4. Besides, the lowest concentration to inhibit growth in experiment [3] (MIC) was 500 µg/mL (≈ 1860 µM).

With `O=C1/C(=C/c2ccccc2F)COc2cc(O)ccc21`, the outcome in experiment [8], in experiment [11] and in [12] was Active. Moreover, the “fractional inhibitory concentration index (FICI)” value in experiment [1] is listed as 0.75. The fold change (FC) in experiment [2] came to 4. Besides, the lowest concentration to inhibit growth in experiment [3] (MIC) was 125 µg/mL (≈ 463 µM).

Take `COc1cccc(/C=C2\COc3cc(O)ccc3C2=O)c1`: in experiment [7], the “fractional inhibitory concentration index (FICI)” value worked out at 0.75. The fold change (FC) in experiment [9] was 2. For the same molecule, the lowest concentration to inhibit growth in [3] (MIC) was 500 µg/mL (≈ 1770 µM).

As for `O=C1/C(=C/c2cccc(Br)c2)COc2cc(O)ccc21`, the “fractional inhibitory concentration index (FICI)” value in [7] is listed as 0.75. Besides, the fold change (FC) in experiment [9] came to 2. The molecule also came in with a minimal inhibitory concentration (MIC) in experiment [3] of 500 µg/mL (≈ 1510 µM).

Turning to `C=CCOc1ccccc1/C=C1\COc2cc(O)ccc2C1=O`, the “fractional inhibitory concentration index (FICI)” value in experiment [7] stood at 0.75. In addition, the fold change (FC) in experiment [9] was determined as 2. Further, the lowest concentration to inhibit growth in experiment [3] (MIC) was 500 µg/mL (≈ 1620 µM).

For the molecule `COc1ccccc1/C=C1\COc2cc(O)ccc2C1=O`, the “fractional inhibitory concentration index (FICI)” value in experiment [7] is given as 0.75. In [8], the result was Active. In addition, in experiment [9], the fold change (FC) is 4. This molecule came in with a minimum inhibitory concentration (MIC) in experiment [3] of 250 µg/mL (≈ 886 µM).
